# From PMC10682633 (Heliyon, 2023)
# Columns and labels:
# tyrosinase [1] = details: tyrosinase inhibition; cited from earlier work
# [2] = Antioxidant activity, DPPH assay; details: for % inhibition at 200 μM: 200 μM compound; for IC50: read-out: IC50(μM) ± RSD
# mushroom tyrosinase = experiment: Tyrosinase inhibitory assay; assay type: biochemical; details: for % inhibition at 50 μM: 50 μM compound, L-DOPA substrate; for IC50: read-out: IC50 (μM) ± RSD, L-DOPA substrate, means ± RSD
# tyrosinase [3] = experiment: Enzyme kinetic studies; assay type: biochemical; details: Lineweaver-Burk plot; L-DOPA 0-1.5 mM; inhibitor 5-80 μM
# Method in brief: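 Mushroom tyrosinase with L-DOPA as substrate, tested across several inhibitor concentrations. Reaction rates were plotted as 1/V against 1/[S] (Lineweaver–Burk double-reciprocal plot) to assign the inhibition type. Km was read from this plot.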
SMILES,% inhibition at 50 μM (mushroom tyrosinase) [%],IC50 (mushroom tyrosinase) [µM],% inhibition at 200 μM [2] [%],other results
"O=c1cc(/C=C/c2cc(=O)c(O)co2)occ1O [B, (E)-6,6'-(ethene-1,2-diyl)bis(3-hydroxy-4H-pyran-4-one)]",–,–,–,IC50 (tyrosinase [1]): 3.63 µM
"O=c1cc(CO)oc(C(Nc2ccccn2)c2ccccc2)c1O (stereo not drawn) [Compound 4a, 3-Hydroxy-6-(hydroxymethyl)-2-(phenyl(pyridin-2-ylamino)methyl)-4H-pyran-4-one]",29.14 ± 2.86,–,20.86 ± 4.41,–
"O=c1cc(CO)oc(C(Nc2ccccn2)c2ccccc2F)c1O (stereo not drawn) [Compound 4b, 2-((2-Fluorophenyl)(pyridin-2-ylamino)methyl)-3-hydroxy-6-(hydroxymethyl)-4H-pyran-4-one]",59.42 ± 5.71,28.2 ± 3.63,14.09 ± 4.10,–
"O=c1cc(CO)oc(C(Nc2ccccn2)c2cccc(F)c2)c1O (stereo not drawn) [Compound 4c, 2-((3-Fluorophenyl)(pyridin-2-ylamino)methyl)-3-hydroxy-6-(hydroxymethyl)-4H-pyran-4-one]",28.47 ± 1.59,–,18.65 ± 3.05,–
"O=c1cc(CO)oc(C(Nc2ccccn2)c2ccccc2Cl)c1O (stereo not drawn) [Compound 4d, 2-((2-Chlorophenyl)(pyridin-2-ylamino)methyl)-3-hydroxy-6-(hydroxymethyl)-4H-pyran-4-one]",60.35 ± 1.43,22.4 ± 3.34,19.49 ± 3.98,–
"O=c1cc(CO)oc(C(Nc2ccccn2)c2cccc(Cl)c2)c1O (stereo not drawn) [Compound 4e, 2-((3-Chlorophenyl)(pyridin-2-ylamino)methyl)-3-hydroxy-6-(hydroxymethyl)-4H-pyran-4-one]",50.57 ± 2.65,44.7 ± 3.59,17.21 ± 4.01,–
"O=c1cc(CO)oc(C(Nc2ccccn2)c2ccccc2Br)c1O (stereo not drawn) [Compound 4f, 2-((2-Bromophenyl)(pyridin-2-ylamino)methyl)-3-hydroxy-6-(hydroxymethyl)-4H-pyran-4-one]",60.85 ± 4.29,23.4 ± 4.19,13.03 ± 2.86,–
"O=c1cc(CO)oc(C(Nc2ccccn2)c2cccc(Br)c2)c1O (stereo not drawn) [Compound 4g, 2-((3-Bromophenyl)(pyridin-2-ylamino)methyl)-3-hydroxy-6-(hydroxymethyl)-4H-pyran-4-one]",33.71 ± 4.88,–,18.44 ± 1.54,–
"O=c1cc(CO)oc(C(Nc2ccccn2)c2cccc([N+](=O)[O-])c2)c1O (stereo not drawn) [Compound 4h, 3-Hydroxy-6-(hydroxymethyl)-2-((3-nitrophenyl)(pyridin-2-ylamino)methyl)-4H-pyran-4-one]",74.85 ± 4.26,20.4 ± 2.15,–,% inhibition at 200 μM ([2]; 200 µM): 37.27 ± 5.42%; Mode of inhibition (tyrosinase [3]): uncompetitive
"COc1ccc(C(Nc2ccccn2)c2oc(CO)cc(=O)c2O)cc1[N+](=O)[O-] (stereo not drawn) [Compound 4i, 3-Hydroxy-6-(hydroxymethyl)-2-((4-methoxy-3-nitrophenyl)(pyridin-2-ylamino)methyl)-4H-pyran-4-one]",56.57 ± 3.84,30.9 ± 4.13,64.24 ± 3.39,IC50 [2]: 121 ± 10.4 µM
"O=c1c(O)c(-c2ccc(O)c(O)c2)oc2cc(O)cc(O)c12 [Quercetin, reference compound]",–,–,–,IC50 [2]: 18.6 ± 2.19 µM

# Further lines, with some results ahead:
% inhibition at 50 μM (mushroom tyrosinase) [%],IC50 (mushroom tyrosinase) [µM],SMILES,% inhibition at 200 μM [2] [%],other results
–,> 50,"Cc1cccc(C(Nc2ccccn2)c2oc(CO)cc(=O)c2O)c1 (stereo not drawn) [Compound 4j, 3-Hydroxy-6-(hydroxymethyl)-2-((pyridin-2-ylamino)(m-tolyl)methyl)-4H-pyran-4-one]",17.90 ± 6.77,% inhibition at 50 μM (mushroom tyrosinase; 50 µM): 16.85 ± 3.14%
22.28 ± 4.52,> 50,"Cc1ccc(C(Nc2ccccn2)c2oc(CO)cc(=O)c2O)cc1 (stereo not drawn) [Compound 4k, 3-Hydroxy-6-(hydroxymethyl)-2-((pyridin-2-ylamino)(p-tolyl)methyl)-4H-pyran-4-one]",26.96 ± 2.54,–
52.07 ± 5.27,37.1 ± 5.42,"COc1cccc(C(Nc2ccccn2)c2oc(CO)cc(=O)c2O)c1O (stereo not drawn) [Compound 4l, 3-Hydroxy-2-((2-hydroxy-3-methoxyphenyl)(pyridin-2-ylamino)methyl)-6-(hydroxymethyl)-4H-pyran-4-one]",30.61 ± 5.76,–
35.42 ± 2.43,–,"O=c1cc(CO)oc(C(Nc2ccccn2)c2ccc(COc3ccccc3)cc2)c1O (stereo not drawn) [Compound 4m, 3-Hydroxy-6-(hydroxymethyl)-2-((4-(phenoxymethyl)phenyl)(pyridin-2-ylamino)methyl)-4H-pyran-4-one]",23.30 ± 5.17,–
